pIC50: −log10 of the molar value.
Key:
[1] = tested on: Plasmodium falciparum; experiment: Antimalarial activity against Plasmodium falciparum 3D7 cultured in human O+ erythrocytes assessed as reduction in parasite growth incubated for 48 hrs by SYBR green I based fluorescence assay; type: functional, organism-based; conditions: 3D7, 48 h
Method in brief: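 Sorbitol-synchronized ring-stage cultures (2% haematocrit, 1% parasitaemia) were exposed to serial dilutions in complete RPMI, top concentration 10 µM, for 48 h. Chloroquine served as positive control and no compound as negative control. Lysis buffer with SYBR Green I (Tris pH 7.5, EDTA, saponin, Triton X-100) was added for 1 h in the dark at 37°C. Fluorescence was read at ex 485/em 530 nm, and IC50 came from sigmoidal curves, checked against Giemsa smears.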

[2] = Selectivity index, ratio of HC50 for haemolytic activity in human erythrocytes to IC50 for antimalarial activity against Plasmodium falciparum 3D7 cultured in human O+ erythrocytes; type: toxicity, cell-based; conditions: read-out: Selectivity Index
[3] = Haemolytic activity in human erythrocytes assessed as induction of hemolysis incubated for 1 hr; type: cell-based, Erythrocyte
Method in brief: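 Human erythrocytes from fresh heparinized blood were suspended at 5 vol% in PBS (pH 7.4), mixed 3:1 with serially diluted compound, and incubated 1 h at 37°C. Controls were no compound and 1 vol% Triton X-100. After centrifugation, supernatant A540 gave % haemolysis relative to the Triton control. HC50 is the mean ± SEM of at least two independent experiments, each run in triplicate.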

[4] = tested on: Mus musculus; experiment: Toxicity in Plasmodium berghei ANKA infected in Swiss-Harlan mouse model of cerebral malaria assessed as induction of mouse death at 30 mg/kg, ip for 4 days dosed 2 hrs post infection and measured 5 days post infection by Giemsa staining based Peter's 4 day test; type: organism-based; conditions: in vivo, 120 h
[5] = tested on: Mus musculus; experiment: Toxicity in Balb/c mouse assessed as effect on blood electrochemical balance by measuring chloride level at 20 mg/kg, iv; type: organism-based; conditions: in vivo
[6] = tested on: Plasmodium falciparum; experiment: Antimalarial activity against […] Plasmodium falciparum MRC2 cultured in human O+ erythrocytes assessed as reduction in parasite growth incubated for 48 hrs by SYBR green I based fluorescence assay; type: functional, organism-based; conditions: MRC2, 48 h
Method in brief: (§1)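 Sorbitol-synchronized ring-stage cultures (2% haematocrit, 1% parasitaemia) exposed for 48 h to serial dilutions in complete RPMI, top concentration 10µM. CQ was the positive control and drug-free wells the negative control. Growth was read by SYBR Green I lysis buffer, 1 h at 37°C in the dark, fluorescence ex 485/em 530 nm. IC50 came from sigmoidal curve fits, checked by Giemsa smears.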

[7] = tested on: Mus musculus; experiment: Toxicity in Balb/c mouse assessed as effect on AST level level at 20 mg/kg, iv; type: organism-based; conditions: in vivo
[8] = tested on: Mus musculus; experiment: Toxicity in Balb/c mouse assessed as effect on blood electrochemical balance by measuring sodium level at 20 mg/kg, iv; type: organism-based; conditions: in vivo
[9] = Toxicity in Balb/c mouse at 5.5 to 175 mg/kg, iv for 14 days; type: organism-based; conditions: in vivo
Method in brief: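 Female Balb/c mice, 6-8 weeks old, dosed intravenously in PBS at 175, 55, 17.5 and 5.5 mg/kg. Adverse effects were observed directly for 4 h and mortality for 14 days. LD50 was calculated from survival with the Spearman-Karber equation.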

[10] = tested on: Mus musculus; experiment: Toxicity in Plasmodium berghei ANKA infected in Swiss-Harlan mouse model of cerebral malaria assessed as induction of prolonged malaise at 30 mg/kg, ip for 4 days dosed 2 hrs post infection and measured 5 days post infection by Giemsa staining based Peter's 4 day test; type: organism-based; conditions: in vivo, 120 h
[11] = tested on: Mus musculus; experiment: Toxicity in Balb/c mouse assessed as effect on urea nitrogen level level at 20 mg/kg, iv; type: organism-based; conditions: in vivo
[12] = tested on: Plasmodium berghei; experiment: (§2) Antimalarial activity against Plasmodium berghei ANKA infected in Swiss-Harlan mouse model of cerebral malaria assessed as reduction in parasitemia at 20 mg/kg, ip for 4 days dosed 2 hrs post infection and measured 5 days post infection by Giemsa staining based Peter's 4 day test; type: functional; design: scale not given: the % may be the effect or the level left
Method in brief: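 Female Swiss mice (6-8 weeks) were infected IP with 10⁷ P. berghei ANKA-parasitized RBCs. Two hours later, groups (n=4) received 20 mg/kg IP or PBS control, repeated every 24 h for four days. Parasitemia was read on day 5 from Giemsa-stained tail-blood smears, and survival was followed until death.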

[13] = tested on: Plasmodium berghei; experiment: as §2, with “time duration for complete mouse mortality” for “reduction in parasitemia”, “test (reference value: =<7 days)” for “test”; type: functional
Method in brief: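 Female Swiss mice, 6-8 weeks old, infected IP with 10⁷ P. berghei ANKA parasitized RBCs. Starting 2 h post-infection, 20 mg/kg IP (PBS vehicle; PBS-only controls) every 24 h for four days, n=4. Day-5 parasitemia read from Giemsa-stained tail-blood smears; survival followed until death.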

[14] = tested on: Mus musculus; experiment: Toxicity in Balb/c mouse assessed as effect on ALT level level at 20 mg/kg, iv; type: organism-based; conditions: in vivo
[15] = tested on: Mus musculus; experiment: Toxicity in Balb/c mouse assessed as effect on creatinine level level at 17.5 mg/kg, iv; conditions: in vivo
[16] = tested on: Mus musculus; experiment: Toxicity in Balb/c mouse assessed as effect on blood electrochemical balance by measuring potassium level at 20 mg/kg, iv; type: organism-based; conditions: in vivo
[17] = tested on: Plasmodium falciparum; experiment: Antimalarial activity against […] Plasmodium falciparum RKL9 cultured in human O+ erythrocytes assessed as reduction in parasite growth incubated for 48 hrs by SYBR green I based fluorescence assay; type: functional, organism-based; conditions: RKL9, 48 h; method in brief: as §1

SMILES	pIC50 [1]	selectivity ratio [2]	HC50 at 1 h [3]	Activity [4]	Activity [5]	pIC50 [6]	Activity [7]	Activity [8]	LD50 at 336 h [9]	Activity [10]	Activity [11]	Activity [12]	Time [13]	Activity [14]	Activity [15]	Activity [16]	pIC50 [17]
CCCCCCCCN(Cc1ccccc1)C(=O)C(CCCCNC(=O)OC(C)(C)C)NC(=O)OC(C)(C)C (stereo not given)	5.40	141	564 µM	–	–	–	–	–	–	–	–	–	–	–	–	–	–
CCCCCCCCN(Cc1cccc2ccccc12)C(=O)C(CCCCNC(=O)OC(C)(C)C)NC(=O)OC(C)(C)C (stereo not given)	5.52	32	96 µM	–	–	–	–	–	–	–	–	–	–	–	–	–	–
CCCCCCN(Cc1ccccc1)C(=O)C(CCCCNC(=O)OC(C)(C)C)NC(=O)OC(C)(C)C (stereo not given)	< 5.30	–	> 1000 µM	–	–	–	–	–	–	–	–	–	–	–	–	–	–
CCCCCCN(Cc1cccc2ccccc12)C(=O)C(CCCCNC(=O)OC(C)(C)C)NC(=O)OC(C)(C)C.O=C(O)C(F)(F)F.O=C(O)C(F)(F)F (stereo not given)	6.00	850	850 µM	Toxic	Non-Toxic	5.30	Non-Toxic	Non-Toxic	98 mg/kg	Toxic	Non-Toxic	60%	12 days	Non-Toxic	Non-Toxic	Non-Toxic	5.85
